{
  "source": "ChEMBL document CHEMBL1275402",
  "about": "“Virtual screening to identify novel antagonists for the G protein-coupled NK3 receptor” (J Med Chem, 2010)",
  "data": [
    {"biological_target": "T1, Neuromedin-K receptor (Homo sapiens) (UniProt P29371)", "T1 sequence (whole entry)": "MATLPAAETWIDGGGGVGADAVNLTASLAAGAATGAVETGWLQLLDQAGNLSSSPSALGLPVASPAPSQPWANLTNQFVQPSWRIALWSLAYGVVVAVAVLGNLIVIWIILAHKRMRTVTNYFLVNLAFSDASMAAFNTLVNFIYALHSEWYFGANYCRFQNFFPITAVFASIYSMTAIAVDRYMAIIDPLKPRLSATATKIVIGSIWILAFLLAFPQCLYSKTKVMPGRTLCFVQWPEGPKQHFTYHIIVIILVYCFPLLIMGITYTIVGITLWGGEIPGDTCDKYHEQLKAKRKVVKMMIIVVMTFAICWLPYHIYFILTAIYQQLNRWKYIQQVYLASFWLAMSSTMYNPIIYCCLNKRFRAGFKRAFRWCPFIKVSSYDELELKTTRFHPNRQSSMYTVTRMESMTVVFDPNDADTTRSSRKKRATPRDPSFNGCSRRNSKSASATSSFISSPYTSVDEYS", "experiment": "Antagonist activity against human NK3 receptor expressed in CHO cells assessed as inhibition of senktide-induced increase of intracellular calcium level at 50 uM after 10 mins by fluorescent plate-reader analysis relative to control", "format": "functional, cell-based", "conditions": "not given", "outline": "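hNK3R-expressing CHO cells were preincubated 10 min with test compound at 50 μM. The calcium response to 200 nM senktide was then measured and expressed as percent inhibition versus the senktide response without antagonist.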", "units": {"inhibition": "%"}, "values": [
      {"smiles": "CCC(NC(=O)c1cc(-c2ccccc2)nc2ccccc12)c1ccccn1", "note": "(configuration not stated)", "inhibition": 82},
      {"smiles": "Cc1cccc(-c2nc3c(NCc4ccccc4)nccc3[nH]2)c1", "inhibition": 40},
      {"smiles": "COc1cccc(-c2nc3c(NCc4ccncc4)nccc3[nH]2)c1F", "inhibition": 39},
      {"smiles": "CCCN1N=C(C(=O)NC(C)c2ccccc2)C2CN(CC)CCC21", "note": "(configuration not stated)", "inhibition": 6},
      {"smiles": "Cc1ccc(CNC(=O)c2cc(-c3ccccc3)nc3ccccc23)cc1", "inhibition": 21},
      {"smiles": "CC(NC(=O)c1cc(-c2ccccc2)nc2ccccc12)c1ccccc1", "note": "(configuration not stated)", "inhibition": 61},
      {"smiles": "O=C(NCc1ccc(Cl)cc1)c1cc(-c2ccc(Cl)cc2)nc2ccccc12", "inhibition": 13},
      {"smiles": "Cc1ccc(-c2cc(C(=O)NC(C)c3ccccc3)c3ccccc3n2)c(C)c1", "note": "(configuration not stated)", "inhibition": 18},
      {"smiles": "COc1ccc(-c2cc(C(=O)NC(C)c3ccccn3)c3ccccc3n2)cc1OC", "note": "(configuration not stated)", "inhibition": 16},
      {"smiles": "CCOC(=O)c1nn(C)c2c1CN(C(=O)c1cc(-c3ccccc3)nc3ccccc13)CC2", "inhibition": 8},
      {"smiles": "Cc1ccc(-c2cc(C(=O)NCc3ccc(F)cc3)c3ccccc3n2)cc1", "inhibition": 7},
      {"smiles": "O=C(NCc1ccccc1)c1cc(-c2ccccc2)nc2ccccc12", "inhibition": 30},
      {"smiles": "O=C(NCc1ccccn1)c1cc(-c2ccccc2)nc2ccccc12", "inhibition": 17},
      {"smiles": "O=C(NCc1ccc(Cl)cc1)c1cc(-c2ccccc2Cl)nc2ccccc12", "inhibition": 14},
      {"smiles": "Cc1ccc(CNC(=O)c2cc(-c3ccc(C)cc3C)nc3ccccc23)cc1", "inhibition": 9},
      {"smiles": "c1ccc(CNc2nccc3[nH]c(-c4ccccc4)nc23)cc1", "inhibition": 42},
      {"smiles": "O=C(NCCc1ccccc1)c1cc(-c2ccccc2)nc2ccccc12", "inhibition": 54},
      {"smiles": "Cc1nc(-c2ccncc2)n2c1CN(C(=O)C1Cc3ccccc3O1)CC2", "note": "(configuration not stated)", "inhibition": 6},
      {"smiles": "Cc1ccc(-c2cc(C(=O)NCCc3ccccc3)c3ccccc3n2)cc1", "inhibition": 17}
    ]},
    {"biological_target": "T2, Neuromedin-K receptor (Homo sapiens, UniProt P29371)", "T2 sequence (P29371 whole entry)": "T1 sequence (whole entry)", "experiment": "Antagonist activity against human NK3 receptor expressed in HEK293 cells assessed as inhibition of MePhe7-NKB-induced increase of intracellular calcium level by fluorescent plate-reader analysis", "format": "functional, cell-based", "conditions": "in the assay text read “CHO cells” for “HEK293 cells”", "outline": "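Calcium responses to 50 nM MePhe7-NKB were measured across increasing antagonist concentrations, and IC50 was derived from the concentration-response curve.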", "units": {"IC50": "nM"}, "values": [
      {"smiles": "CCC(NC(=O)c1cc(-c2ccccc2)nc2ccccc12)c1ccccn1", "note": "(configuration not stated)", "IC50": 1400},
      {"smiles": "CC(NC(=O)c1cc(-c2ccccc2)nc2ccccc12)c1ccccc1", "note": "(configuration not stated)", "IC50": 9900}
    ]},
    {"biological_target": "T1, Neuromedin-K receptor (Homo sapiens)", "experiment": "not given", "conditions": "CHO", "units": {"Ks": "nM"}, "values": [
      {"smiles": "CC(=O)N(C)C1(c2ccccc2)CCN(CCC[C@]2(c3ccc(Cl)c(Cl)c3)CCCN(C(=O)c3ccccc3)C2)CC1", "Ks": 1}
    ]},
    {"biological_target": "T2, Neuromedin-K receptor", "experiment": "biochemical", "conditions": "not given", "units": {"IC50": "nM", "Ki": "nM"}, "values": [
      {"smiles": "CCC(NC(=O)c1cc(-c2ccccc2)nc2ccccc12)c1ccccn1", "note": "(configuration not stated)", "IC50": 5.2},
      {"smiles": "Nc1c(-c2ccccc2)nc2ccccc2c1C(=O)NC(c1ccccc1)C1CC1", "note": "(configuration not stated)", "Ki": 5.01},
      {"smiles": "Nc1c(-c2cccc(F)c2)nc2ccccc2c1C(=O)NC(c1cccc(F)c1)C1CC1", "note": "(configuration not stated)", "Ki": 6.31},
      {"smiles": "O=C(NC(CCO)c1ccccc1)c1cc(-c2ccccc2)nc2ccccc12", "note": "(configuration not stated)", "Ki": 398},
      {"smiles": "CCC(NC(=O)c1c(N)c(-c2cccc(F)c2)nc2ccccc12)c1ccccc1", "note": "(configuration not stated)", "Ki": 3.98},
      {"smiles": "Nc1c(-c2cccc(F)c2)nc2ccccc2c1C(=O)NC(c1ccccc1)C1CC1", "note": "(configuration not stated)", "Ki": 10},
      {"smiles": "O=C(NC(Cc1ccccc1)c1ccccc1)c1cc(-c2ccccc2)nc2ccccc12", "note": "(configuration not stated)", "Ki": 3160},
      {"smiles": "O=C(NC(CO)c1ccccc1)c1cc(-c2ccccc2)nc2ccccc12", "note": "(configuration not stated)", "Ki": 200},
      {"smiles": "O=C(NC(c1ccccc1)C(F)(F)F)c1cc(-c2ccccc2)nc2ccccc12", "note": "(configuration not stated)", "Ki": 501},
      {"smiles": "CC(=O)C(NC(=O)c1cc(-c2ccccc2)nc2ccccc12)c1ccccc1", "note": "(configuration not stated)", "Ki": 25.1},
      {"smiles": "CCCC(NC(=O)c1cc(-c2ccccc2)nc2ccccc12)c1ccccc1", "note": "(configuration not stated)", "Ki": 50.1},
      {"smiles": "CCCCCCCC(NC(=O)c1cc(-c2ccccc2)nc2ccccc12)c1ccccc1", "note": "(configuration not stated)", "Ki": 5010},
      {"smiles": "CC(NC(=O)c1cc(-c2ccccc2)nc2ccccc12)c1ccccc1", "note": "(configuration not stated)", "IC50": 33.5, "Ki": 251},
      {"smiles": "CCCCC(NC(=O)c1cc(-c2ccccc2)cc2ccccc12)c1ccccc1", "note": "(configuration not stated)", "Ki": 158},
      {"smiles": "CNC(=O)C(NC(=O)c1cc(-c2ccccc2)nc2ccccc12)c1ccccc1", "note": "(configuration not stated)", "Ki": 501},
      {"smiles": "CCCCc1c(-c2ccccc2)nc2ccccc2c1C(=O)NC(CC)c1ccccc1", "note": "(configuration not stated)", "Ki": 15.8},
      {"smiles": "NC(=O)C(NC(=O)c1cc(-c2ccccc2)nc2ccccc12)c1ccccc1", "note": "(configuration not stated)", "Ki": 1000},
      {"smiles": "Nc1c(-c2ccccc2)nc2ccccc2c1C(=O)NC(c1ccccc1F)C1CC1", "note": "(configuration not stated)", "Ki": 5.01},
      {"smiles": "CCC(NC(=O)c1c(OC)c(-c2ccccc2)nc2ccccc12)c1ccccc1", "note": "(configuration not stated)", "Ki": 6.31},
      {"smiles": "COC(=O)CC(NC(=O)c1cc(-c2ccccc2)nc2ccccc12)c1ccccc1", "note": "(configuration not stated)", "Ki": 1000},
      {"smiles": "CC(C)C(NC(=O)c1cc(-c2ccccc2)nc2ccccc12)c1ccccc1", "note": "(configuration not stated)", "Ki": 79.4},
      {"smiles": "CCCCCCc1c(-c2ccccc2)nc2ccccc2c1C(=O)NC(CC)c1ccccc1", "note": "(configuration not stated)", "Ki": 50.1},
      {"smiles": "CN(C)C(=O)C(NC(=O)c1cc(-c2ccccc2)nc2ccccc12)c1ccccc1", "note": "(configuration not stated)", "Ki": 501},
      {"smiles": "CCC(NC(=O)c1c(N)c(-c2ccc(F)cc2)nc2ccccc12)c1ccccc1", "note": "(configuration not stated)", "Ki": 7.94},
      {"smiles": "CCCc1c(-c2ccccc2)nc2ccccc2c1C(=O)NC(CC)c1ccccc1", "note": "(configuration not stated)", "Ki": 12.6},
      {"smiles": "CCC(NC(=O)c1c(-c2ccccc2)c(-c2ccccc2)nc2ccccc12)c1ccccc1", "note": "(configuration not stated)", "Ki": 50.1},
      {"smiles": "Nc1c(-c2ccccc2)nc2ccccc2c1C(=O)NC(c1cccc(F)c1)C1CC1", "note": "(configuration not stated)", "Ki": 3.16}
    ]},
    {"biological_target": "T2, Neuromedin-K receptor", "experiment": "Antagonist activity against human NK3 receptor expressed in CHO cells assessed as inhibition of senktide-induced increase of intracellular calcium level after 10 mins by fluorescent plate-reader analysis relative to control", "conditions": "not given", "units": {"IC50": "nM"}, "values": [
      {"smiles": "CCC(NC(=O)c1cc(-c2ccccc2)nc2ccccc12)c1ccccn1", "note": "(configuration not stated)", "IC50": 900},
      {"smiles": "CC(NC(=O)c1cc(-c2ccccc2)nc2ccccc12)c1ccccc1", "note": "(configuration not stated)", "IC50": 2200}
    ]}
  ]
}
